From ChEMBL document CHEMBL4038284, “Synthesis of novel quinoline-based 4,5-dihydro-1H-pyrazoles as potential anticancer, antifungal, antibacterial and antiprotozoal agents” (Eur J Med Chem, 2017)
≈ marks a conversion by molar mass, not a printed value.

Tests used:
[1] = system: Candida albicans; assay: Growth inhibition of Candida albicans ATCC 10231 at 3.4 ug/ml incubated for 48 hrs under dark condition by broth microdilution method relative to control; format: functional; settings: ATCC 10231, 48 h, read-out: GI
[2] = system: Cryptococcus neoformans; assay: Growth inhibition of Cryptococcus neoformans ATCC 32264 at 7.8 ug/ml incubated for 48 hrs under dark condition by broth microdilution method relative to control; format: functional; settings: ATCC 32264, 48 h, read-out: GI
Outline: (§1)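 CLSI M27-A3 broth microdilution in RPMI-1640, DMSO ≤1%. Inoculum 1-5 × 10^3 CFU/mL. Incubated 48 h at 30 °C, dark. % inhibition = 100 − (OD405 test − sterility control)/(OD405 growth control − sterility control), with growth and sterility control wells. Triplicate.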

[3] = system: Plasmodium falciparum; assay: Antiplasmodial activity against chloroquine-sensitive Plasmodium falciparum 3D7 assessed as reduction in parasitic LDH activity after 48 hrs by Malstat reagent based […] method; format: functional; settings: 3D7, 48 h
Outline: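 Unsynchronized P. falciparum 3D7 at 0.5% parasitemia and 1% hematocrit in RPMI with 3% Albumax II. Exposed to 100, 25, 6.25 and 1.56 µg/mL for 48 h at 37 °C under 90% N2/5% CO2/5% O2. After three freeze-thaw cycles, LDH measured with Malstat and NBT/PES, 1 h in the dark, read at 650 nm. IC50 by Probit; triplicate, ≥2 experiments.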

[4] = system: Staphylococcus aureus; assay: Antibacterial activity against methicillin-resistant Staphylococcus aureus ATCC 43300 after 24 hrs by resazurin dye based microdilution assay; format: functional; settings: ATCC 43300, 24 h
Outline: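 Broth microdilution in Mueller Hinton broth, inoculum 5 × 10^5 – 8 × 10^5. Compound stocks diluted in MHB with 5% DMSO and 0.1% Tween 80. Incubation 24 h at 35-37 °C. MIC is the lowest concentration with visible growth inhibition and/or by resazurin (1 mg/mL) read-out. Gentamicin as control. Run in duplicate, replicated at least three times.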

[5] = system: Staphylococcus aureus; assay: Antibacterial activity against methicillin-sensitive Staphylococcus aureus ATCC 25923 after 24 hrs by resazurin dye based microdilution assay; format: functional; settings: ATCC 25923, 24 h
Outline: (§2)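 MIC taken as the lowest concentration giving visible inhibition and/or by resazurin (1 mg/mL). Gentamicin was the control. Run in duplicate, repeated at least three times.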

[6] = system: Leishmania panamensis; assay: Antileshmanial activity against EpiR/GFP fused Leishmania panamensis MHOM/CO/87/UA140 intracellular amastigotes infected in human […] cells after 72 hrs by flow cytometric method; format: functional, cell-based; settings: MHOM/CO/87/UA140, 72 h
Outline: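 PMA-treated U-937 cells (3 × 10^5 cells/mL) infected with stationary-phase GFP L. panamensis promastigotes (15:1), 3 h at 34 °C, then washed. After 24 h, compounds added at 50, 12.5, 3.125 and 0.78 µg/mL for 72 h at 37 °C. EC50 by Probit; triplicate, two experiments.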

[7] = system: U-937; assay: Cytotoxicity against human U937 cells after 72 hrs by MTT assay; format: cell-based; settings: u-937, 72 h
Outline: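 Exponentially growing U-937 at 1 × 10^5 cells/mL in RPMI-1640 with 10% FBS were exposed to 200, 50, 12.5 and 3.125 µg/mL for 72 h at 37 °C, 5% CO2. MTT for 3 h, stopped with isopropanol/SDS, formazan read at 570 nm, blank-corrected. LC50 by Probit from % viability against untreated cells. Triplicate, at least two independent experiments.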

[8] = system: Staphylococcus aureus; assay: Antibacterial activity against vancomycin-intermediate Staphylococcus aureus after 24 hrs by resazurin dye based microdilution assay; format: functional; outline: as §2
[9] = system: Cryptococcus neoformans; assay: Growth inhibition of Cryptococcus neoformans ATCC 32264 at 3.4 ug/ml incubated for 48 hrs under dark condition by broth microdilution method relative to control; format: functional; settings: ATCC 32264, 48 h, read-out: GI
[10] = system: Cryptococcus neoformans; assay: Antifungal activity against Cryptococcus neoformans ATCC 32264 incubated for 48 hrs under dark condition by broth microdilution method; format: functional; settings: ATCC 32264, 48 h
Outline: (§3)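 CLSI M27-A3 broth microdilution in RPMI-1640, DMSO ≤1%, compounds at 250-0.98 µg/mL final. Inoculum 1-5 × 10^3 CFU/mL. Incubated 48 h at 30 °C in a moist dark chamber, read at OD405. MIC80 and MIC50 taken from % inhibition dose-response curves (mean ± SEM, triplicate). Amphotericin B was the positive control.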

[11] = system: Pseudomonas aeruginosa; assay: Antibacterial activity against Pseudomonas aeruginosa ATCC 27853 after 24 hrs by resazurin dye based microdilution assay; format: functional; settings: ATCC 27853, 24 h; outline: as §2
[12] = system: Cryptococcus neoformans; assay: Growth inhibition of Cryptococcus neoformans ATCC 32264 at 125 ug/ml incubated for 48 hrs under dark condition by broth microdilution method relative to control; format: functional; settings: ATCC 32264, 48 h, read-out: GI; outline: as §1
[13] = system: Cryptococcus neoformans; assay: Growth inhibition of Cryptococcus neoformans ATCC 32264 at 250 ug/ml incubated for 48 hrs under dark condition by broth microdilution method relative to control; format: functional; settings: ATCC 32264, 48 h, read-out: GI; outline: as §1
[14] = system: Cryptococcus neoformans; assay: Growth inhibition of Cryptococcus neoformans ATCC 32264 at 62.5 ug/ml incubated for 48 hrs under dark condition by broth microdilution method relative to control; format: functional; settings: ATCC 32264, 48 h, read-out: GI; outline: as §1
[15] = system: Candida albicans; assay: Growth inhibition of Candida albicans ATCC 10231 at 125 ug/ml incubated for 48 hrs under dark condition by broth microdilution method relative to control; format: functional; settings: ATCC 10231, 48 h, read-out: GI; outline: as §1
[16] = system: Trypanosoma cruzi; assay: Antitrypanosomal activity against Trypanosoma cruzi Tulahuen intracellular amastigote harboring LacZ infected in human U937 cells after 72 hrs by CPRG/Nonidet reagent based spectrophotometric method; format: functional, cell-based; settings: U-937, 72 h
Outline: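 U-937 cells at 2.5 × 10^5 cells/mL in RPMI-1640 with 10% serum and 0.1 µg/mL PMA were infected with β-galactosidase-transfected Tulahuen epimastigotes at 5 parasites per cell. Infected cells were exposed to 50, 12.5, 3.125 and 0.78 µg/mL for 72 h. CPRG (100 uM) and 0.1% Nonidet P-40 were added for 3 h, read at 570 nm. EC50 by Probit. Triplicate, at least two experiments; benznidazole as reference.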

[17] = system: Cryptococcus neoformans; assay: Growth inhibition of Cryptococcus neoformans ATCC 32264 at 31.25 ug/ml incubated for 48 hrs under dark condition by broth microdilution method relative to control; format: functional; settings: ATCC 32264, 48 h, read-out: GI; outline: as §1
[18] = system: Candida albicans; assay: Growth inhibition of Candida albicans ATCC 10231 at 7.8 ug/ml incubated for 48 hrs under dark condition by broth microdilution method relative to control; format: functional; settings: ATCC 10231, 48 h, read-out: GI; outline: as §1
[19] = system: Cryptococcus neoformans; assay: Growth inhibition of Cryptococcus neoformans ATCC 32264 at 15.62 ug/ml incubated for 48 hrs under dark condition by broth microdilution method relative to control; format: functional; settings: ATCC 32264, 48 h, read-out: GI; outline: as §1
[20] = system: Candida albicans; assay: Growth inhibition of Candida albicans ATCC 10231 at 31.25 ug/ml incubated for 48 hrs under dark condition by broth microdilution method relative to control; format: functional; settings: ATCC 10231, 48 h, read-out: GI; outline: as §1
[21] = system: Klebsiella pneumoniae; assay: Antibacterial activity against ESBL positive Klebsiella pneumoniae ATCC 700603 after 24 hrs by resazurin dye based microdilution assay; format: functional; settings: Klebsiella pneumoniae, 700603, 24 h; outline: as §2
[22] = system: Klebsiella pneumoniae; assay: Antibacterial activity against carbapenemase positive Klebsiella pneumoniae BAA 1705 after 24 hrs by resazurin dye based microdilution assay; format: functional; settings: BAA 1705, 24 h; outline: as §2
[23] = system: Candida albicans; assay: Antifungal activity against Candida albicans ATCC 10231 incubated for 48 hrs under dark condition by broth microdilution method; format: functional; settings: ATCC 10231, 48 h; outline: as §3
[24] = system: Candida albicans; assay: Growth inhibition of Candida albicans ATCC 10231 at 62.5 ug/ml incubated for 48 hrs under dark condition by broth microdilution method relative to control; format: functional; settings: ATCC 10231, 48 h, read-out: GI; outline: as §1
[25] = system: Candida albicans; assay: Growth inhibition of Candida albicans ATCC 10231 at 250 ug/ml incubated for 48 hrs under dark condition by broth microdilution method relative to control; format: functional; settings: ATCC 10231, 48 h, read-out: GI; outline: as §1
[26] = system: Escherichia coli; assay: Antibacterial activity against Escherichia coli ATCC 25922 after 24 hrs by resazurin dye based microdilution assay; format: functional; settings: ATCC 25922, 24 h; outline: as §2
[27] = system: Candida albicans; assay: Growth inhibition of Candida albicans ATCC 10231 at 15.62 ug/ml incubated for 48 hrs under dark condition by broth microdilution method relative to control; format: functional; settings: ATCC 10231, 48 h, read-out: GI; outline: as §1
[28] = system: Neisseria gonorrhoeae; assay: Antibacterial activity against beta lactamase positive Neisseria gonorrhoeae ATCC 31426 by oxidase test; format: functional
Outline: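 Agar dilution MIC on GC agar with 1% isovitalex containing increasing compound concentrations. Plates inoculated with about 1×10^4 CFU (5 µL). MIC is the lowest concentration that inhibited growth, with growth confirmed by oxidase test. Run in duplicate, repeated at least three times.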

Compound | inhibition of growth at 7.8 µg/mL [2] | EC50 [3] | LC50 [7] | inhibition of growth at 3.4 µg/mL [9] | inhibition of growth at 125 µg/mL [12] | inhibition of growth at 250 µg/mL [13] | inhibition of growth at 62.5 µg/mL [14] | EC50 [16] | inhibition of growth at 31.25 µg/mL [17] | inhibition of growth at 15.62 µg/mL [19] | also measured
CC(=O)N1N=C(c2ccccc2)CC1c1cccc(Nc2ccnc3cc(Cl)ccc23)c1 (stereo unspecified) | 8.77% | 12.7 µg/mL (≈ 28.7 µM) | 5.8 µg/mL (≈ 13.2 µM) | 0% | 41.9% | 69.2% | 12.8% | 4.26 µg/mL (≈ 9.66 µM) | 12.3% | 12.2% | inhibition of growth at 3.4 µg/mL [1]: 5.28%; MIC [4]: > 1000 µg/mL; MIC [5]: > 1000 µg/mL; EC50 [6]: 3.67 µg/mL (≈ 8.32 µM); MIC [8]: > 1000 µg/mL; MIC50 [10]: 250 µg/mL (≈ 567 µM); MIC80 [10]: ≥ 250 µg/mL; MIC [11]: > 1000 µg/mL; inhibition of growth at 125 µg/mL [15]: 27.5%; inhibition of growth at 7.8 µg/mL [18]: 10.5%; inhibition of growth at 31.25 µg/mL [20]: 21.2%; MIC [21]: > 1000 µg/mL; MIC [22]: > 1000 µg/mL; MIC50 [23]: 250 µg/mL (≈ 567 µM); MIC80 [23]: ≥ 250 µg/mL; inhibition of growth at 62.5 µg/mL [24]: 23.1%; inhibition of growth at 250 µg/mL [25]: 53.3%; MIC [26]: > 1000 µg/mL; inhibition of growth at 15.62 µg/mL [27]: 19.8%; MIC [28]: > 1000 µg/mL
O=C(Cn1ccnc1[N+](=O)[O-])NCc1ccccc1 [BENZNIDAZOLE] | – | – | 180 µg/mL (≈ 692 µM) | – | – | – | – | 10.7 µg/mL (≈ 41.1 µM) | – | – | –
C[C@@H]1[C@H](O)[C@@H](C)/C=C/C=C/C=C/C=C/C=C/C=C/C=C/[C@H](O[C@@H]2O[C@H](C)[C@@H](O)[C@H](N)[C@@H]2O)C[C@@H]2O[C@](O)(C[C@@H](O)C[C@@H](O)[C@H](O)CC[C@@H](O)C[C@@H](O)CC(=O)O[C@H]1C)C[C@H](O)[C@H]2C(=O)O [AMPHOTERICIN B] | 100% | – | 36 µg/mL (≈ 39 µM) | 100% | 100% | 100% | 100% | – | 100% | 100% | –
CCN(CC)CCCC(C)Nc1ccnc2cc(Cl)ccc12.O=P(O)(O)O.O=P(O)(O)O (stereo unspecified) [CHLOROQUINE PHOSPHATE] | – | 18.9 µg/mL | – | – | – | – | – | – | – | – | –
